Calls of active or inactive are those of the source. The calls are words filed in the database; no cut-off is given here.
Tests used:
[1] = system: RAW264.7; experiment: Inhibition of PI3K/Akt signaling in mouse RAW264.7 cells assessed as inhibition of LPS-induced NFkappB p-p65 accumulation at 1.25 uM in presence of LPS by western blot analysis; format: cell-based
Outline: (§1)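 Lysates of LPS-stimulated RAW 264.7 cells (20–30 μg protein) are run on 10% SDS-PAGE, blotted, blocked with 5% milk, probed overnight at 4 °C (1:5,000), then detected with HRP secondary and ECL. Actin, GAPDH or H3 (nuclear fraction) serve as loading controls, with densitometry ratios. Blots are representative of three independent experiments; mean + SD (n = 3).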

[2] = system: RAW264.7; experiment: Inhibition of PI3K/Akt signaling in mouse RAW264.7 cells assessed as inhibition of LPS-induced Akt phosphorylation at 1.25 uM in presence of LPS by western blot analysis; format: cell-based; outline: as §1
[3] = system: Mus musculus; experiment: Antiinflammatory activity against DSS-induced colitis C57BL/6 mouse assessed as decrease in p-IkB alpha level in colon at 50 mg/kg, ip administered for 7 days by western blot analysis; format: functional, organism-based; settings: time 7.0 day
Outline: (§2)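 Male C57BL/6 mice, 6 weeks old, 5 per group, given 3.5% DSS solution plus daily intraperitoneal drug (100 μL, in saline/castor oil/ethanol/DMSO 70:10:15:5) for 7 days. Colons collected after sacrifice. IL-1β is normalised per milligram of colonic protein. p-IκB-α and p-p65 in colonic protein are measured by Western blot. Bars give mean + SD.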

[4] = system: RAW264.7; experiment: Antiinflammatory activity against mouse RAW264.7 cells assessed as inhibition of LPS-induced NO production measured after 24 hrs by Griess assay; format: functional, cell-based; settings: RAW264.7, 24 h
Outline: (§3)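 RAW 264.7 cells (1 × 10^5 cells/mL) are cultured 24 h, stimulated with LPS (100 ng/mL final), and treated with compounds from 100 μM downward for 24 h in DMEM with 10% FBS. Medium nitrite is measured by Griess reaction (sulfanilamide, naphthylethylenediamine, phosphoric acid, 10 min, room temperature, dark). Mean + SD from three independent experiments.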

[5] = system: RAW264.7; experiment: Antiinflammatory activity against mouse RAW264.7 cells assessed as inhibition of LPS-induced iNOS mRNA expression at 20 uM incubated for 8 hrs in presence of LPS by qRT-PCR analysis; format: functional, cell-based
Outline: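 RAW 264.7 cells are grown 12 h in six-well plates, then exposed to LPS (100 ng/ml) plus compound for 8 h. Reverse transcription is followed by SYBR Green qPCR with GAPDH as internal control. Relative expression is calculated by 2^-ΔΔCT versus the untreated control. Mean + SD from three independent experiments.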

[6] = system: Mus musculus; experiment: Antiinflammatory activity against DSS-induced colitis C57BL/6 mouse assessed as decrease in p-p65 level in colon at 50 mg/kg, ip administered for 7 days by western blot analysis; format: functional, organism-based; settings: time 7.0 day; outline: as §2
[7] = system: RAW264.7; experiment: Cytotoxicity against mouse RAW264.7 cells assessed as reduction in cell viability at 3 to 100 uM incubated for 24 hrs by MTT assay; format: cell-based; settings: raw264.7, 24 h, dose 3-100 µM
Outline: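 RAW 264.7 cells are seeded at 1.0 × 10^4 per well and incubated overnight. Compounds are added at concentrations from 100 μM downward, with or without LPS (100 ng/mL), for 24 h. MTT (0.5 mg/mL) is added for 4 h and the formazan is dissolved in DMSO for the read-out.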

[8] = system: RAW264.7; experiment: Antiinflammatory activity against mouse RAW264.7 cells assessed as inhibition of LPS-induced NO production at 20 uM after 24 hrs by Griess assay; format: functional; outline: as §3
[9] = system: Mus musculus; experiment: Antiinflammatory activity against DSS-induced colitis C57BL/6 mouse assessed as decrease in p-IkB alpha level in colon at 25 mg/kg, ip administered for 7 days by western blot analysis; format: functional, organism-based; settings: time 7.0 day; outline: as §2

C[C@]12CC[C@H]3[C@@H](CC=C4C[C@@H](O)CC[C@@]43C)[C@@H]1CC[C@@H]2C(=O)n1ccnc1 was tested, and the inhibition [1] was “Active”, the inhibition [2] was “Active” and the Activity [3] was “Active”. For the same molecule, the IC50 [4] was 6.67 µM, the Activity [5] was “Active” and the Activity [6] was “Active”. For the same molecule, the Activity [7] was “Non-Toxic”, the inhibition at 20 µM [8] was 100% and the Activity [9] was “Active”.
